The target of data set [1] is T1, Islet amyloid polypeptide (Homo sapiens) (UniProt P10997).
T1 sequence (whole entry): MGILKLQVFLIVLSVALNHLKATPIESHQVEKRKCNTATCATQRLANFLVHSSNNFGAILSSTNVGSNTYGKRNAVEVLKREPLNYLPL
The data set is described as follows: Inhibition of IAPP fibril formation assessed as fold increase in lag time for aggregate formation at 1:10 protein to compound ratio by thioflavin T fluorescence assay relative to untreated control. Put shortly: (§1)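 IAPP was made synthetic with an amidated C-terminus, pretreated with HFIP, and taken up in DMSO. It was used at 5 μM with 10 μM ThT in 10 mM Tris/HCl, 100 mM NaCl, pH 7.4, with 2.5% DMSO final. Compound was added at a 1:10 peptide:compound ratio. Fluorescence was read over time (ex 440, em 485 nm), 2–6 runs on different days. Lag extension was calculated as t(+compound)/t(alone). Plateau reduction was (F − F+compound)/F × 100%.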

Data set [2] addresses T1, Islet amyloid polypeptide (Homo sapiens). The data set is described as follows: Inhibition of IAPP fibril formation assessed as inhibition of aggregate formation at 1:10 protein to compound ratio by thioflavin T fluorescence assay relative to untreated control. The settings on record: concentration not given here. A digest of the protocol:
as §1

The nature of data set [3]: Inhibition of amyloid beta (1 to 40) fibril formation assessed as fold increase in lag time for aggregate formation at 1:1 protein to compound ratio by thioflavin T fluorescence assay relative to untreated control. Put shortly: (§2)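 HFIP-pretreated synthetic Aβ1-40 (DMSO stock) was used at 20 μM with compound at 1:1 or 1:0.1 peptide:compound ratios. The mixture contained 10 μM ThT in 10 mM Tris/HCl, 100 mM NaCl, pH 7.4, with 2.5% DMSO final. Fluorescence (ex 440, em 485 nm) was followed over time on aliquots, 2–6 runs on different days. Lag extension was taken as t(+compound)/t(alone), and plateau reduction as a percent decrease versus peptide alone.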

Data set [4] in a line: Inhibition of amyloid beta (1 to 40) fibril formation at 1:1 protein to compound ratio by thioflavin T fluorescence assay relative to untreated control. The settings on record: concentration not given here. A digest of the protocol:
as §2

The nature of data set [5]: Solubility of compound in water. The settings on record: buffer. It counts as physicochemical.
Data set [6] in a line: Inhibition of amyloid beta (1 to 40) fibril formation assessed as appearance of spherical aggregates at 1:1 protein to compound ratio after 1 to 2 days by transmission electron microscopy analysis. Put shortly: (§3)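 Aβ1-40 and compound were incubated at a 1:1 ratio in 10 mM Tris·HCl, 100 mM NaCl, pH 7.4, under the ThT assay conditions. Aliquots were taken after 1 day, 2 days and 2 weeks. They were adsorbed onto carbon-coated grids for 2 min, negatively stained, and imaged by TEM.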

Data set [7] in a line: Binding affinity to amyloid beta (1 to 40) assessed as negative chemical shift at 1 mM by 2D NOESY spectroscopy analysis. Put shortly: (§4)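 Synthetic C-terminally amidated Aβ1-40 was studied by NMR in 50 mM sodium phosphate, 150 mM NaCl, pH 7.0, with 10% D2O. 2D NOESY spectra were recorded with a 0.2 s mixing time.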
The target of data set [8] is T1, Islet amyloid polypeptide (Homo sapiens). Kind of data set: Inhibition of IAPP fibril formation at 1:10 protein to compound ratio after 24 hrs by transmission electron microscopy analysis. Put shortly:
(§5)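 IAPP and compound (1:10) were incubated under the ThT assay conditions: 10 mM Tris·HCl, 100 mM NaCl, pH 7.4. Aliquots were taken at 3 h and 24 h, adsorbed onto carbon-coated copper grids for 2 min, negatively stained, and imaged by transmission electron microscopy.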

A short description of data set [9]: Inhibition of amyloid beta (1 to 40) fibril formation assessed as appearance of spherical aggregates at 1:01 protein to compound ratio after 2 weeks by transmission electron microscopy analysis.
A short description of data set [10]: Inhibition of amyloid beta (1 to 40) fibril formation assessed as lag time for aggregate formation at 1:0.1 protein to compound ratio by thioflavin T fluorescence assay relative to untreated control. A digest of the protocol: as §2
A short description of data set [11]: Inhibition of amyloid beta (1 to 40) fibril formation assessed as appearance of spherical aggregates at 1:01 protein to compound ratio after 1 to 2 days by transmission electron microscopy analysis.
Data set [12] can be described thus: Binding affinity to amyloid beta (1 to 40) at 1 mM by STD-NMR spectroscopy. A digest of the protocol:
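1D saturation transfer difference NMR was run in 50 mM sodium phosphate, 150 mM NaCl, pH 7.0, 10% D2O. Compound was at 1 mM and Aβ1-40 at 0.25 mM. Saturation used a cascade of Gaussian selective pulses (50 ms each, B1 0.16 kHz) lasting 2 s in total, applied alternately at -1 and +30 ppm. Compound-alone spectra served as control.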

Data set [13] in a line: Binding affinity to amyloid beta (1 to 40) at 1:20 protein to compound ratio after 2 weeks by STD-NMR spectroscopy. A digest of the protocol:
(§6)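 STD-NMR used diluted Aβ1-40 (30 μM) at a 1:20 peptide:compound ratio, followed over time. Buffer was 50 mM sodium phosphate, 150 mM NaCl, pH 7.0, 10% D2O. A cascade of Gaussian selective pulses (50 ms, B1 0.16 kHz, 2 s total) was applied alternately at -1 and +30 ppm.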

Data set [14] has as its target T1, Islet amyloid polypeptide (Homo sapiens). Kind of data set: Inhibition of IAPP fibril formation at 1:10 protein to compound ratio after 3 hrs by transmission electron microscopy analysis. Put shortly:
as §5

A short description of data set [15]: Binding affinity to amyloid beta (1 to 40) at 1:20 protein to compound ratio up to 1 hr by STD-NMR spectroscopy. A digest of the protocol:
as §6

A short description of data set [16]: Inhibition of amyloid beta (1 to 40) fibril formation assessed as appearance of spherical aggregates at 1:1 protein to compound ratio after 2 weeks by transmission electron microscopy analysis. A digest of the protocol: as §3
Data set [17] in a line: Inhibition of amyloid beta (1 to 40) fibril formation assessed as lag time for aggregate formation at 1:1 protein to compound ratio by thioflavin T fluorescence assay relative to untreated control. A digest of the protocol: as §2
Data set [18] is described as follows: Binding affinity to amyloid beta (1 to 40) assessed as negative chemical shift by NMR spectroscopy analysis. A digest of the protocol: as §4

Active and inactive are the calls of the source. The rule behind the calls is not given here. Numbered stars: 1 amine (or outer) side, 2 acyl side, 3 side chain; on linkers, the order of the positions; unused ones are H or OH. Square brackets hold non-standard residues; d marks the D form. Peptide text beside a SMILES is read from it. * marks the point of attachment. X1 = O=C(CCOC[C@H]1O[C@@H](OCCCN[*:1])[C@H](O)[C@@H](O)[C@@H]1O)[*:2]; X2 = O=C(CCOC[C@H]1O[C@@H](OCCN[*:1])[C@H](O)[C@@H](O)[C@@H]1O)[*:2]; X3 = O=C(CCOC[C@H]1O[C@H](OCCCN[*:1])[C@H](O)[C@@H](O)[C@@H]1O)[*:2]; X4 = O=C(CCOC[C@H]1O[C@H](OCCN[*:1])[C@H](O)[C@@H](O)[C@@H]1O)[*:2]; Boc = CC(C)(C)OC(=O)*

The values below come from ChEMBL document CHEMBL1914311, “Sugar-based peptidomimetics inhibit amyloid β-peptide aggregation” (Eur J Med Chem, 2011).

In general, inhibition refers to the drop in the measured response relative to a control, in per cent.

For the compound `COC(=O)[C@H](CC(C)C)NC(=O)[C@@H](NC(=O)CCOC[C@H]1O[C@@H](OCCNC(=O)[C@@H](NC(=O)[C@H](C)NC(=O)OC(C)(C)C)C(C)C)[C@H](O)[C@@H](O)[C@@H]1O)C(C)C` (Boc-AV[X2]VL-OMe), the fold change (FC) in [1] worked out at 1; in [3], 3.4. Further, the inhibition in data set [2] is 1%; in [4], 40%. For the same compound, in data set [5], the solubility entry is reported as “soluble”.
For the compound `COC(=O)[C@H](CC(C)C)NC(=O)[C@@H](NC(=O)CCOC[C@H]1O[C@@H](OCCCNC(=O)[C@@H](NC(=O)[C@H](C)NC(=O)OC(C)(C)C)C(C)C)[C@H](O)[C@@H](O)[C@@H]1O)C(C)C` (Boc-AV[X1]VL-OMe), the inhibition result in [6], in data set [11] and in [16] was “Active” in each case. Moreover, the outcome in data set [7], in data set [12] and in [13] was Active. Also, the inhibition result in [8], in [9] and in data set [14] was “inactive” each time. In addition, the TIME in data set [10] worked out at 26 h; in [17], 41 h. The fold change (FC) in [1] stood at 1; in data set [3], 3. Besides, the inhibition in data set [2] was 5%; in data set [4], 52%. Besides, the outcome in data set [15] and in data set [18] was inactive. For the same compound, the solubility result in [5] is reported as “soluble”.
For `COC(=O)[C@H](CC(C)C)NC(=O)[C@@H](NC(=O)CCOC[C@H]1O[C@H](OCCNC(=O)[C@@H](NC(=O)[C@H](C)NC(=O)OC(C)(C)C)C(C)C)[C@H](O)[C@@H](O)[C@@H]1O)C(C)C` (Boc-AV[X4]VL-OMe), the fold change (FC) in [3] came out at 3.4. In [4], the inhibition worked out at 22%. In [5], the solubility entry is “soluble”.
Regarding `COC(=O)[C@H](CC(C)C)NC(=O)[C@@H](NC(=O)CCOC[C@H]1O[C@H](OCCCNC(=O)[C@@H](NC(=O)[C@H](C)NC(=O)OC(C)(C)C)C(C)C)[C@H](O)[C@@H](O)[C@@H]1O)C(C)C` (Boc-AV[X3]VL-OMe), the fold change (FC) in data set [1] turned out to be 1; in data set [3], 3.4. Besides, the inhibition in data set [2] turned out to be 9%; in data set [4], 60%. In addition, the solubility entry in data set [5] is “soluble”.
